# High-throughput results (PubChem)
# GPR7 antagonist = GPR7 receptor antagonists, primary screen, cell-based, fluorescence, single concentration. GPR7-expressing cells, fluorescence antagonist assay. 290,000 compounds, 1.1% hits. Neuropeptides B/W receptor type 1 (Homo sapiens), P48145. inhibition, % at 4.4 µM; in the data active means inhibition above about 16%, passing the limit was not always enough;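 further: cells stimulated with the agonist NPW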
# Target sequence (P48145 whole entry, looked up): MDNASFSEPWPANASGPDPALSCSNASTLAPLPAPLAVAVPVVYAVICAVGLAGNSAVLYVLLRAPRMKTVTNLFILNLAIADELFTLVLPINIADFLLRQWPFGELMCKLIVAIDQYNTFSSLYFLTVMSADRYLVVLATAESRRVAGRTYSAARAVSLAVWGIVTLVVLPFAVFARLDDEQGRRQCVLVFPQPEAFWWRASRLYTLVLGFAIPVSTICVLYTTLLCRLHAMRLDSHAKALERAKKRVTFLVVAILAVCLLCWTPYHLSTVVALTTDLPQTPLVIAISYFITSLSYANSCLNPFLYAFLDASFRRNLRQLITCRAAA
# OX1R antag-1 = OX1R (HCRTR1) antagonists, primary screen, fluorescence, CHO/OX1R cells, Fluo-8 calcium, orexin A. 330,000 compounds, 0.43% hits. AID 434989, 2010. Orexin/Hypocretin receptor type 1 (Homo sapiens), O43613. Fluo-8 calcium fluorescence. inhibition, % at 5 µM;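 active means inhibition above its plate's threshold, mean inhibition of all tested compounds on the plate plus 3 SD, cut at about 37% in these data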
# CHO parental Ca = ATP-evoked calcium signal inhibitors, parental CHO, primary screen, counter-screen for OX1R antagonist project, cell-based, fluorescence, Fluo-8 calcium dye; parental CHO-K1, ATP-induced calcium, Fluo-8 fluorescence; inhibition, % at 5.6 µM; 330,000 compounds, 0.63% hits;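 active means inhibition above that plate's mean sample inhibition plus 3 SD, cut at about 26% in these data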
#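 Material: Parental CHO cells | Reagent: ATP | Compound dosing: Single nominal dose of 5.6 µM per compound | Detection: Intracellular calcium via Fluo-8 no-wash fluorescent dye | Read-out: % inhibition of ATP-induced calcium mobilization | Benchmarks: Low control ATP plus DMSO, high control DMSO only | Replicates: Singlicate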
# TAAR1 antag = human TAAR1 antagonists, primary screen, Fluo-8 calcium fluorescence, CHO RD-HGA16 cells; 360,000 compounds, 1.5% hits; antagonist; inhibition, % at 3 µM;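 active means inhibition above a per-plate cutoff, the mean inhibition of test compounds on that plate plus 3 SD, cut at about 49% in these data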
# Target sequence (Q96RJ0 whole entry, looked up): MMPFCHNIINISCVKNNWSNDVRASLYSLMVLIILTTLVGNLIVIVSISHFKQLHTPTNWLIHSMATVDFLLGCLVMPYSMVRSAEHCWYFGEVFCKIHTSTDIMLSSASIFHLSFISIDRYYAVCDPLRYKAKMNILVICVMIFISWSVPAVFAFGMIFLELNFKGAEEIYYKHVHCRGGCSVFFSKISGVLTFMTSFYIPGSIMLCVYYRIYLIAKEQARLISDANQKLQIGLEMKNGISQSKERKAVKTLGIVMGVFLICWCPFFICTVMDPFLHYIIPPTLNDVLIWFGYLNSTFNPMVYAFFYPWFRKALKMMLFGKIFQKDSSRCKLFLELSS
#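 Assay system: RD-HGA16 CHO cells with stable hTAAR1 and Gα16 / Reagent: EC80 β-phenethylamine stimulus / Doses: 3 µM, single point / Timing: dye loading 75 min at 37 °C, then 30 min room temperature / Measured by: Fluo-8 intracellular calcium dye fluorescence, real-time kinetic reads / Controls: vehicle wells and EC80 agonist wells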
# TAAR1 agonist = human TAAR1 agonists, primary screen, Fluo-8 calcium fluorescence, CHO RD-HGA16 cells | vehicle wells 0%, saturating PEA agonist 100% | 360,000 compounds, 0.99% hits | AID 624467, 2012 | activation, % at 3 µM | Trace amine-associated receptor 1 (Homo sapiens), Q96RJ0;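 active means activation above the mean activation of all test compounds in the run plus 3 SD, cut at about 38% in these data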
#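 Signal – calcium-sensitive Fluo-8 signal, excitation 470-495, emission 515-575 nm · System – RD-HGA16 (CHO) cells co-expressing Gα16 and hTAAR1 · Incubation – 17-24 h seeding, 75 min 37 °C dye, 30 min RT · Compound dosing – 3 µM single concentration · Repeats – no replicates (n 1)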
# OX1R antag-2 = antagonists of human orexin 1 receptor (OX1R); OX1R-expressing cells, FRET antagonist read-out; inhibition, % at 6.6 µM; 330,000 compounds, 1.8% hits; AID 485270, 2010; in the data active means inhibition mostly above about 38%, no sharp cut-off; inactive means mostly below about 40%
# nonsel antag count = nonselective antagonists in TAAR1 counter-screen cells, counter-screen for hTAAR1 antagonist project, cell-based, fluorescence, calcium | shares compounds with TAAR1 antag | counterscreen cell line, antagonist mode | inhibition, % at 3 µM | 2,400 compounds, 77% hits; in the data active means inhibition above about 22%;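 further: CHO-Ga16 host cells stimulated with ATP at an EC80 level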
# TAAR1 antag conf = human TAAR1 antagonists, retest of hits, confirmation, cell-based, fluorescence | shares compounds with TAAR1 antag | TAAR1-expressing cells, fluorescence antagonist read-out | inhibition, % at 3 µM | 2,400 compounds, 40% hits; in the data active means inhibition above about 49%;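 further: CHO-Ga16 host cells challenged with agonist PEA near its EC80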
# Ga16 ag counter = calcium activation in Ga16-expressing cells, counter-screen for TAAR1 antagonist project, cell-based, fluorescence. shares compounds with TAAR1 antag. agonist counterscreen. activation, % at 3 µM. 2,400 compounds, 18% hits; in the data active means activation above about 12%
# TAAR1 ag count = TAAR1 activation by candidate antagonists – cell-based, fluorescence, counter-screen for TAAR1 antagonist project; shares compounds with TAAR1 antag; hTAAR1 cell line, agonist mode; activation, % at 3 µM; 2,400 compounds, 2% hits; in the data active means activation above about 37%;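 further: CHO cells stably expressing TAAR1 with calcium dye readout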
# Numbers stand for hits; n = inactive; x = not tested or not shown. The list is not random: actives were taken first. Their share in the collection is about 4.6%.
SMILES,GPR7 antagonist,OX1R antag-1,CHO parental Ca,TAAR1 antag,TAAR1 agonist,OX1R antag-2,nonsel antag count,TAAR1 antag conf,Ga16 ag counter,TAAR1 ag count
COc1cccc(/C=N/NC(=O)c2ccc3nc[nH]c3c2)c1O,n,n,n,n,n,n,x,x,x,x
COc1ccc(NC(=O)Nc2cccc3c2O[C@H](CN(C)C(=O)Nc2ccc4c(c2)OCO4)[C@@H](C)CN([C@H](C)CO)C3=O)cc1,x,n,n,65,n,n,33,53,n,n
CC(=O)c1cc(Cl)ccc1OCc1cccc(S(=O)(=O)N2CCOCC2)c1,x,n,n,91,n,n,35,55,13,n
CN1CCN(c2ncnc3c2c(-c2ccccc2)cn3-c2ccc(F)cc2)CC1,n,n,n,60,n,n,n,53,n,n
CCCCCOC(=O)c1c(N)n(CCOC)c2nc3ccccc3nc12,n,n,n,n,n,n,x,x,x,x
Cc1ccc(C)c(OCCC(=O)OCC(=O)NCCNC(=O)COC(=O)CCOc2cc(C)ccc2C)c1,x,n,n,87,n,n,48,68,16,n
CCN(CC)C(=O)CN1C(=O)/C(=C/c2ccccc2)SC1=S,n,n,n,n,n,n,x,x,x,x
CN(C(=O)c1ccc(NC(=O)Cc2ccc(NC(=O)C3CCN(S(=O)(=O)c4cccc([N+](=O)[O-])c4)CC3)cc2)cc1)C1CCCC1,x,x,x,n,n,x,x,x,x,x
O=C(Nc1cc([N+](=O)[O-])ccc1Cl)C(Sc1ccccc1)c1ccccc1 (configuration not stated),n,n,n,n,n,n,x,x,x,x
Fc1cccc(-c2cc3nc4c(c(N5CCOCC5)n3n2)CCCC4)c1,n,n,n,49,n,n,n,n,n,n
COc1ccc(NC(=O)N(Cc2cc3cc(C)ccc3[nH]c2=O)CC2CCCO2)cc1 (configuration not stated),n,n,n,n,n,n,x,x,x,x
O=C(N/N=C/c1cccc(Oc2ccc([N+](=O)[O-])cc2[N+](=O)[O-])c1)c1cncc(Br)c1,n,n,n,55,n,n,51,54,16,n
O=C(COc1ccccc1Cl)NC(=S)Nc1ccc(CN2CCOCC2)cc1,n,n,n,73,n,n,47,51,n,n
C[C@@H]1CCCCO[C@H](CN(C)C(=O)CCC(F)(F)F)[C@H](C)CN([C@@H](C)CO)C(=O)c2cc(NS(=O)(=O)c3ccc(Cl)cc3)ccc2O1,x,x,x,n,n,x,x,x,x,x
Cc1csc(-c2nc3ccccc3n2C(C)c2nc3ccccc3[nH]2)c1 (configuration not stated),x,x,x,n,n,x,x,x,x,x
O=c1c2ccc([N+](=O)[O-])cc2ncn1CCOc1ccccc1,n,n,n,77.1,n,68.2,26.4,61.8,n,n
OC(c1ccc(Cl)cc1)c1ncc(-c2ccccc2Cl)[nH]1 (configuration not stated),x,x,x,n,n,x,x,x,x,x
COc1cccc(-c2nn(-c3ccccc3)cc2C(=O)Nc2nccs2)c1,n,n,n,65,n,n,n,49,n,n
COc1ccc(CCNc2oc(COc3ccccc3F)nc2C#N)cc1,n,n,n,65,n,n,29,52,n,n
N#C/C(=C\c1ccc(-c2ccc(C(=O)O)cc2)o1)C(=O)Nc1ccc(F)cc1,n,n,n,70.1,n,n,33.2,n,16.6,n
CC1(C(=O)NS(=O)(=O)c2cccc(Cl)c2)CCN1C(=O)Cc1ccc(-c2ccccc2)cc1 (configuration not stated),x,x,x,n,n,x,x,x,x,x
COc1ccc(-c2csc3nc(-c4cccnc4)nc(N4CCC(C(N)=O)CC4)c23)cc1OC,n,n,n,53,n,n,n,n,n,n
O=C(Cc1cccs1)Nc1nc(-c2ccc(F)c(F)c2)cs1,n,n,n,72,n,n,39,55,n,n
C=CCn1c(=S)[nH]c2cc(C(=O)Nc3ccc(F)cc3)ccc2c1=O,n,n,n,62.3,n,n,35.2,n,14.8,n
CCc1cccc(NC(=O)CSCc2cc(=O)[nH][nH]2)c1,n,n,n,105,n,n,n,n,n,n
SMILES,GPR7 antagonist,OX1R antag-1,CHO parental Ca,TAAR1 antag,TAAR1 agonist,OX1R antag-2,nonsel antag count,TAAR1 antag conf,Ga16 ag counter,TAAR1 ag count
O=C(N/N=C/c1c[nH]c2ccccc12)c1ccccc1,n,n,n,n,n,n,x,x,x,x
O=C(Nc1cccc(F)c1)Nc1ccc2c(c1)CCC2,n,n,n,n,n,n,x,x,x,x
c1ccc(CSc2nnc3ccc(-c4ccncc4)nn23)cc1,n,n,n,n,n,n,x,x,x,x
CCc1nc2ccc(C(=O)N(C)Cc3ccco3)cn2c1N(CC)Cc1cccc(Br)c1,x,x,x,n,n,x,x,x,x,x
O=C(c1ccc(CS(=O)Cc2ccc(Cl)cc2)o1)N1CCN(c2ccc(F)cc2)CC1 (configuration not stated),n,n,n,72,n,n,n,n,n,n
COc1ccc(CC(=O)Nc2nc(-c3cc(OC)ccc3OC)cs2)cc1,n,n,n,55,n,n,22,n,n,n
COc1ccc(N2CCN(C(=O)COC(=O)CCOc3cc(C)ccc3C)CC2)cc1,x,n,n,51,n,n,40,52,12,n
COc1ccc(C(=O)NCC2CCN(C(=O)C(=O)c3cccs3)CC2)cc1,x,x,x,n,n,x,x,x,x,x
COc1ccc(Cl)cc1NC(=O)CN(C)C(=O)c1cc(-c2ccncc2)nc2ccccc12,x,n,n,74,n,n,42,53,15,n
COC(=O)Cc1nnn2c1[C@H](C)[C@H](C(C)(C)C)OCC2,x,x,x,n,n,x,x,x,x,x
CCC(=O)NC(C)c1cc(Cl)c2ccccc2c1O (configuration not stated),x,n,n,n,n,n,x,x,x,x
Cc1ccc(S(=O)(=O)N(C)c2ccc(OC(=O)CN3C(=O)NC4(CCCC4)C3=O)cc2)cc1C,x,n,n,82,n,n,40,51,12,n
